Bioassay records: PubChem BioAssay, several laboratories
This is a sample that favours compounds with a hit; in the whole collection about 5.4% have one here.
Ecoli tolC = blocks growth of E. coli BW25113 tolC mutant | OD615 | growth inhibition, % at 10 µM (by protocol) | actives 2.2% (n = 65,000);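 active means growth inhibition at or above a cutoff equal to the mean over every tested compound plus 3 SD, cut at about 60% in these data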;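 further: growth measured after 20 h incubation at 37 °C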
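Doses: one dose of 10 µM final / Material: E. coli BW25113 ΔtolC::kan, tolC deletion mutant strain / Buffer or medium: LB with kanamycin 50 µg/mL / Evaluation: percent growth inhibition / Detection: optical density read at 615 nm / Incubation: 37 °C, 20 h exposure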
PostGolgi ctrl = growth of the yeast control strain, post-Golgi counter-screen. inhibition, % at 10 µM. efflux-deficient yeast background strain, growth absorbance A615, 16 h. actives 5% (n = 98,000)
HePTP inh = human HePTP phosphatase inhibition. P35236. actives 0.64% (n = 110,000). recombinant HePTP phosphatase activity, OD absorbance. inhibition, % at 20 µM; in the data active means inhibition above about 50%;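 further: plate controls were vehicle for no effect and reference inhibitor for full effect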
PLAP act = activators of human placental alkaline phosphatase; P05187; purified PLAP enzyme, luminescent substrate read-out; stronger effect = higher value; activation fold at 20 µM; actives 1.2% (n = 96,000); in the data active means activation fold above about 2
Target sequence (P05187 whole entry, looked up): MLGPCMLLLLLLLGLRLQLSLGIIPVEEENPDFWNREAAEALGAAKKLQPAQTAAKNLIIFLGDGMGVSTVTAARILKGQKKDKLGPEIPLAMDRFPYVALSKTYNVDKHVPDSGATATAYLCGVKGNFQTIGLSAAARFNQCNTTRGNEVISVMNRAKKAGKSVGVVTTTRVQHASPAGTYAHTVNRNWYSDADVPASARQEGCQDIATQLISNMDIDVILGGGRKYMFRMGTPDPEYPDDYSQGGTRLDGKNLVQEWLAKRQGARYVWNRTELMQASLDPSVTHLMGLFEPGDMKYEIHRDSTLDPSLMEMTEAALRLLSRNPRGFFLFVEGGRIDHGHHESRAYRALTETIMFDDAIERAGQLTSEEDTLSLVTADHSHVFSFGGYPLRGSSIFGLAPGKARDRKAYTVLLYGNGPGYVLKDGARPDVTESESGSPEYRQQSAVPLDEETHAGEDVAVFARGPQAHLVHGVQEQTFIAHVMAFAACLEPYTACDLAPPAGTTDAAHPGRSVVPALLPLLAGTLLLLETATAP
PostGolgi yeast = growth inhibition of a yeast mutant, post-Golgi transport screen | inhibition, % at 10 µM | actives 0.9% (n = 98,000) | post-Golgi transport phenotypic cell assay;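 further: yeast cells grown in 1536-well plates; yeast grown about 18 h at 30C before absorbance read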
E coli WT exp = blocks growth of wild type E. coli BW25113 | actives 0.15% (n = 98,000) | OD600 absorbance | growth inhibition, % at 100 µM;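 active means growth inhibition above about 50% at one test dose, limit read from the data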;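 further: growth measured after 20 h incubation at 37 °C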
An asterisk follows results filed as active; / = not tested or not shown. Unless noted, no stated cut-off is given here; in the data, active means inhibition above about 30%; inactive means the rest.

SMILES | Ecoli tolC | PostGolgi ctrl | HePTP inh | PLAP act | PostGolgi yeast | E coli WT exp
CCN(CC)CCSc1nc2sc3c(c2c(=O)n1-c1ccccc1)CC(C)(C)OC3 | / | / | 3 | / | / | /
O=C(COc1ccc(Cl)cc1)Nc1ccc(-c2nc3ccccc3o2)c(O)c1 | / | / | 1 | / | / | /
Clc1ccc2[nH]cc(-c3nnnn3-c3ccc4ccccc4c3)c2c1 | / | 2 | / | 0.9 | -11 | -4
COC(=O)C1=C(CN2CCc3ccccc32)NC(=O)NC1c1cc(C)ccc1C (stereo unspecified) | 45 | 32* | 1 | 1 | -10 | -1
COc1ccc(Cn2nnnc2C(CC(C)C)N2CCN(c3ccccc3)CC2)cc1 (stereo unspecified) | 25 | 63* | 10 | 1.2 | 14 | -15
COc1ccccc1N(CC(=O)Nc1ccc(Cl)cc1)S(=O)(=O)c1ccccc1 | / | / | -15 | / | / | /
CCCc1nc2sc3ccccc3c(=O)c2c(=O)n1Cc1ccco1 | 70* | -5 | 16 | 1 | 14 | 10
O=C(CCS(=O)(=O)c1ccc(Br)cc1)N1CCN(Cc2ccccc2)CC1 | 0 | 4 | 4 | 1.4 | 2 | -13
Cc1cccc(Oc2nc(-c3ccccc3)cc(C)c2S(C)(=O)=O)c1C | / | 24 | / | 1.1 | -5 | -19
O=C(COc1ccc(Cl)cc1Cl)OCn1nnc2ccccc2c1=O | / | -3 | / | 0.8 | 10 | 0
O=C(Nc1cccc(-c2nc3ncccc3o2)c1)c1cc2ccccc2o1 | 11 | 35* | / | 1.5 | 11 | -11
CCN(CC)C(=O)c1sc(NC(=O)c2cc(Cl)ccc2Cl)c(C#N)c1C | / | / | 104* | / | / | /
Cc1nc(NS(=O)(=O)c2ccc(Br)cc2)c2c3c(sc2n1)CCC3 | / | 33* | / | 1.1 | -4 | -2
CCCCn1nc(NC(=O)c2cccs2)c2cc3ccccc3nc21 | 91* | 17 | 0 | 1 | -3 | -12
CCCc1cc(C(=O)Cc2ccc(F)cc2)c(O)cc1O | 8 | 52* | -6 | 1.4 | 6 | 11
CCOn1c(=O)c(-c2cccs2)[n+]([O-])c2ccccc21 | / | 42* | 4 | 1.1 | -5 | -2
Cc1ccc(C2=NNC(C(O)C(O)C(O)CO)S2)cc1 (stereo unspecified) | / | 6 | / | 2.4* | -2 | 9
COc1cc2c(cc1NS(=O)(=O)N1CCCCC1)oc1ccccc12 | / | 68* | / | 1.5 | 21 | -9
c1ccc(Oc2nc(Oc3ccccc3)nc(N3CCOCC3)n2)cc1 | 21 | 31* | -6 | 0.9 | 5 | -12
Clc1cc(Cl)c(OCc2nc(-c3ccccn3)no2)cc1Cl | -3 | 13 | -4 | 0.8 | 3 | -13
O=C(O)c1cccc(-n2cccc2/C=N/O)c1 | -32 | 0 | / | 1 | 7 | -1
O=C(N/N=C/C=C/c1ccccc1)c1n[nH]c2c1CCC2 | / | 3 | / | 2.4* | 25 | -18
CCSc1nnc(NC(=O)c2nn(C(C)C)c(=O)c3ccccc23)s1 | 38 | 30* | 8 | 1.3 | 7 | -4
CCN(CC)CCCNc1nc2cc(OC)c(OC)cc2c2nc(-c3cccnc3)nn12 | / | 1 | / | 1.5 | -7 | 2
Cn1c(=O)c2c(SCc3ccccn3)nc(CC(C)(C)C)nc2n(C)c1=O | / | 34* | / | 1.5 | 3 | 0
SMILES | Ecoli tolC | PostGolgi ctrl | HePTP inh | PLAP act | PostGolgi yeast | E coli WT exp
CC(=O)Nc1nc2ccccc2n1CCOc1ccccc1 | 24 | 3 | 7 | 1.4 | 2 | 0
Cc1ccc(C(C(=O)NC2CCCC2)N(Cc2cccs2)C(=O)CNC(=O)c2cccs2)o1 (stereo unspecified) | 66* | 9 | 7 | 0.9 | -4 | -11
O=C(Cc1cccs1)N(Cc1cccs1)C1(C(=O)NC2CCCCC2)CCCCC1 | / | 31* | / | 1.1 | 1 | -5
CC1(C)[N+]([O-])=C2C(=[N+]([O-])C1(C)C)c1ccccc1/C2=N\O | -7 | 3 | 7 | 1 | -7 | -2
Clc1ccc(OCCOCCN2CCCCC2)c(Br)c1 | / | 26 | / | 1.4 | 42* | 16
CCn1cc(C(=O)NC2CCCCC2C)c(=O)c2ccc(C)nc21 (stereo unspecified) | 100* | 15 | -3 | 1.1 | 19 | 92*
Cc1ccc(N(CN2CCCC2=O)C(=O)c2ccc(C)c(C)c2)cc1 | -13 | 10 | 12 | 1.4 | -6 | -5
CCOC(=O)c1cc(C(=O)c2cccs2)n2ccc(C(C)=O)cc12 | / | 82* | / | 0.7 | 1 | -11
CN(C)C(CNS(=O)(=O)c1ccc(Br)cc1)c1cccnc1 (stereo unspecified) | -3 | 5 | 5 | / | 3 | 1
O=C(O)c1ccc(-n2c(-c3cc(-c4ccco4)[nH]n3)n[nH]c2=S)cc1 | / | 10 | / | 0.9 | -5 | 5
CNc1nc(-c2ccccn2)nnc1-c1ccccc1 | / | 10 | / | 1.4 | 14 | 32
CCc1nc2ccccc2c(=O)n1NC(=O)c1c(O)c2ccccc2[nH]c1=O | 85* | -4 | -3 | 1 | -5 | -8
COc1ccc(OCC(=O)N2CCN(C(=O)COc3ccc(Br)cc3)CC2)cc1 | -2 | 41* | 2 | 1.2 | -10 | 7
CC(C)(Oc1ccc(Cl)cc1)C(=O)N1CCN(c2ccccn2)CC1 | 47 | 50* | 4 | / | 1 | -1
Cc1ccc(NC(=S)NNC(=O)c2ccco2)cc1 | / | -5 | / | 1.8 | -8 | -5
CCCCSC1=C(C#N)C(c2ccccc2C)C(C(=O)OCC)C(=O)N1 (stereo unspecified) | 71* | 15 | 5 | 0.8 | 7 | -7
CC(C)COc1ccc(Cc2cnc(N)nc2N)cc1 | / | 7 | / | 0.9 | 10 | 66*
CC(C(=O)NCC1CCCO1)N(C(=O)c1snc(C(N)=O)c1N)c1ccccc1 (stereo unspecified) | -9 | 30* | 7 | 0.9 | 2 | -1
CCOc1ccccc1CN(CCc1ccc2c(c1)OCO2)Cc1ccncc1 | / | / | 6 | / | / | /
COc1ccc(CNc2nc(-c3cccnc3)nn2C(=O)c2cccs2)cc1 | 48 | 40* | 6 | / | -3 | -24
CCN1CCN(C(=S)Nc2ccc([N+](=O)[O-])cc2)CC1 | / | 8 | / | 0.9 | -2 | 18
N/C(Cc1cccs1)=N\OC(=O)COc1ccc(Cl)cc1Cl | / | 1 | / | 0.9 | -1 | 1
Cc1n[nH]c(C)c1Sc1ccccc1N=Cc1ccc([N+](=O)[O-])cc1 | / | / | 3 | / | / | /
CC(C(=O)O)N1C(=O)/C(=C/C=C/c2ccco2)SC1=S (stereo unspecified) | / | -5 | / | 1 | 11 | -1
COc1ccc(CNc2nc3c(c(C(F)(F)F)n2)CCCCC3)cc1 | 50 | 39* | 9 | 0.8 | -6 | -5
Cc1ccc(C(=O)O)cc1-n1c(C)ccc1C | / | / | 104* | / | / | /
O=C(COc1ccccc1[N+](=O)[O-])Nc1ccc2oc(-c3cc(Br)ccc3Cl)nc2c1 | / | / | 2 | / | / | /
Cc1ccc(NC(=O)CCC(=O)NNC(=O)COc2cccc3ccccc23)c(C)c1 | / | -15 | / | 1 | -12 | -6
